# Laboratory results as given in ChEMBL document CHEMBL1153533, “Phosphoramidate prodrugs of 2'-C-methylcytidine for therapy of hepatitis C virus infection” (J Med Chem, 2009).
# Tests used:
# [1] = Cytotoxicity against human HBI10A cells
# [2] = test system: Hepatitis C virus; assay: Antiviral activity against HCV infected in human HBI10A cells by subgenomic viral replicon assay; assay type: functional, organism-based, Hepacivirus hominis
# [3] = Selectivity index, ratio of CC50 for human HBI10A cells to EC50 for HCV infected in human HBI10A cells
# Outline: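 Subgenomic HCV replicon assay gives EC₅₀ (n = 2-9 independent determinations). CC₅₀ is the concentration cutting cell viability by 50%. SI = CC₅₀/EC₅₀.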
# [4] = test system: Hepatitis C virus; assay: Antiviral activity against HCV assessed as logarithmic reduction in plasma viral RNA at 800 mg, po BID after 14 days; assay type: functional, Hepacivirus hominis
# [5] = test system: Hepatocyte; assay: Stability in cryopreserved primary human hepatocytes assessed as increase in intracellular nucleoside triphosphate formation by LC-MS/MS analysis; assay type: ADME, cell-based
# [6] = Stability in human HBI10A cells assessed as intracellular nucleoside triphosphate AUC (0 to 24 hrs) at 100 uM by LC-MS/MS analysis
# [7] = Drug concentration in hamster liver assessed as nucleoside triphosphate level at 1.5 umol/kg, sc after 6 hrs; details: cricetinae, in vivo
# [8] = test system: Liver; assay: Drug concentration in rat liver assessed as nucleoside triphosphate level at […], sc after 6 hrs; assay type: ADME, organism-based; details: in vivo, read-out: Drug uptake
# [9] = test system: Hepatitis C virus; assay: Antiviral activity against HCV infected in human HBI10A cells at 20 uM by subgenomic viral replicon assay; assay type: functional, Hepacivirus hominis
# [10] = test system: Hepatitis C virus; assay: Antiviral activity against HCV assessed as logarithmic reduction in plasma viral RNA at 1500 mg, po BID after 14 days; assay type: functional, Hepacivirus hominis
# [11] = Drug level in rabbit liver assessed as nucleoside triphosphate level at 1 mg/kg, sc after 24 hrs; assay type: ADME, organism-based, Oryctolagus cuniculus; set-up: dose 1 mg/kg, route subcutaneous; details: in vivo, read-out: Drug uptake
# [12] = Drug level in hamster liver assessed as nucleoside triphosphate level at 1 mg/kg, sc after 24 hrs; assay type: ADME, organism-based; set-up: dose 1 mg/kg, route subcutaneous; details: cricetinae, in vivo, read-out: Drug uptake
# [13] = test system: Liver; assay: Drug level in rat liver assessed as nucleoside triphosphate level at 1 mg/kg, sc after 24 hrs; assay type: ADME, organism-based; set-up: dose 1 mg/kg, route subcutaneous; details: in vivo, read-out: Drug uptake
# [14] = test system: Hamster; assay: AUC (0 to 48 hrs) in hamster at 1 mg/kg, sc; assay type: ADME, organism-based, Plasma; set-up: time < 48 hr, dose 1 mg/kg, route subcutaneous; details: cricetinae, in vivo
# [15] = test system: Hepatitis C virus; assay: Antiviral activity against HCV assessed as logarithmic reduction in plasma viral RNA at 1500 mg, QD after 14 days; assay type: functional, Hepacivirus hominis
# [16] = test system: Hepacivirus hominis; assay: Inhibition of HCV NS5B polymerase by cell-based assay
SMILES,CC50 [1] [µM],"EC50 ([2]; Hepatitis C virus, HBI10A) [µM]",Ratio CC50/EC50 [3],further results
CCCOC(=O)[C@H](C)NP(=O)(OC[C@H]1O[C@@H](n2ccc(N)nc2=O)[C@](C)(O)[C@@H]1O)Oc1ccccc1 (stereo partly specified),> 20,0.97,,
CCOC(=O)[C@H](C)NP(=O)(OCc1ccccc1)OC[C@H]1O[C@@H](n2ccc(N)nc2=O)[C@](C)(O)[C@@H]1O (stereo partly specified),> 20,> 20,,
CCOC(=O)[C@H](C)NP(=O)(OC[C@H]1O[C@@H](n2ccc(N)nc2=O)[C@](C)(O)[C@@H]1O)Oc1ccc(Cl)cc1 (stereo partly specified),> 20,,,EC50 ([2]; hbi10a): 1 µM
CCOC(=O)[C@H](C)NP(=O)(OC[C@H]1O[C@@H](n2ccc(N)nc2=O)[C@](C)(O)[C@@H]1O)Oc1ccccc1C (stereo partly specified),9,0.18,50,
CC(C)[C@H](N)C(=O)O[C@@H]1[C@@H](CO)O[C@@H](n2ccc(N)nc2=O)[C@]1(C)O [VALOPICITABINE],> 100,7.6,>13,Activity [4]: 1.2; Activity [5]: Dose-dependent effect; AUC [6]: 70 µM·h
COC(=O)[C@@H](C)NP(=O)(OC[C@H]1O[C@@H](n2ccc(N)nc2=O)[C@](C)(O)[C@@H]1O)Oc1ccc(Cl)cc1 (mixture of isomers),> 20,7.7,>2.5,
CCOC(=O)[C@H](C)NP(=O)(OC[C@H]1O[C@@H](n2ccc(N)nc2=O)[C@](C)(O)[C@@H]1O)Oc1ccc(Cl)cc1 (mixture of isomers),,,,EC50 ([2]; hbi10a): 1.8 µM
CCOC(=O)[C@H](C)NP(=O)(OC[C@H]1O[C@@H](n2ccc(N)nc2=O)[C@](C)(O)[C@@H]1O)Oc1cc(C)c(Cl)cc1C(C)C (stereo partly specified),9,0.19,47,
CCCC(CCC)C(=O)OCCNP(=O)(O)OC[C@H]1O[C@@H](n2ccc(N)nc2=O)[C@](C)(O)[C@@H]1O,,,,Drug uptake [7]: 13 µM; concentration [8]: 36 µM
CCOC(=O)[C@H](C)NP(=O)(OC[C@H]1O[C@@H](n2ccc(N)nc2=O)[C@](C)(O)[C@@H]1O)Oc1ccc(C[C@H](N)C(=O)OC)cc1 (stereo partly specified),> 20,> 20,,
"CCOC(=O)[C@H](C)NP(=O)(OC[C@H]1O[C@@H](n2ccc(N)nc2=O)[C@](C)(O)[C@@H]1O)Oc1ccc(Cl)cc1 (single isomer, unassigned)",,,,EC50 ([2]; hbi10a): 7.9 µM
COCCCOC(=O)[C@H](C)NP(=O)(OC[C@H]1O[C@@H](n2ccc(N)nc2=O)[C@](C)(O)[C@@H]1O)Oc1ccccc1 (stereo partly specified),> 20,1.9,,
CCOC(=O)[C@H](C)NP(=O)(OC[C@H]1O[C@@H](n2ccc(N)nc2=O)[C@](C)(O)[C@@H]1O)OCC(Cl)(Cl)Cl (stereo partly specified),> 50,10,>5,inhibition at 20 µM [9]: 52%
COC(=O)[C@H](C)NP(=O)(OC[C@H]1O[C@@H](n2ccc(N)nc2=O)[C@](C)(O)[C@@H]1O)Oc1ccc(OC)cc1 (mixture of isomers),> 50,3.7,>13,
CC(C)C(=O)OC[C@H]1O[C@@H](n2ccc(N)nc2=O)[C@](C)(F)[C@@H]1OC(=O)C(C)C [MERICITABINE],,,,Activity [10]: 2.7
CCCC(CCC)COC(=O)[C@H](C)NP(=O)(O)OC[C@H]1O[C@@H](n2ccc(N)nc2=O)[C@](C)(O)[C@@H]1O,> 100,8.2,,Drug uptake [7]: 39 µM; concentration [11]: 4.1 µM; concentration [12]: 6 µM; concentration [13]: 2.9 µM; concentration [8]: 5 µM; AUC [14]: 700 µM·h

SMILES,CC50 [1] [µM],"EC50 ([2]; Hepatitis C virus, HBI10A) [µM]",Ratio CC50/EC50 [3],further results
CCOC(=O)[C@H](CC(C)C)NP(=O)(OC[C@H]1O[C@@H](n2ccc(N)nc2=O)[C@](C)(O)[C@@H]1O)Oc1ccc(Cl)cc1 (mixture of isomers),> 50,7,>7,
CCCCOC(=O)[C@H](C)NP(=O)(OC[C@H]1O[C@@H](n2ccc(N)nc2=O)[C@](C)(O)[C@@H]1O)Oc1cccc2ccccc12 (stereo partly specified),9,0.09,,
"CCOC(=O)[C@H](Cc1c[nH]c2ccccc12)NP(=O)(OC[C@H]1O[C@@H](n2ccc(N)nc2=O)[C@](C)(O)[C@@H]1O)Oc1ccc(Cl)cc1 (single isomer, unassigned)",> 50,17,>3,
CCCC[C@H](NP(=O)(OC[C@H]1O[C@@H](n2ccc(N)nc2=O)[C@](C)(O)[C@@H]1O)Oc1ccc(Cl)cc1)C(=O)OCC (mixture of isomers),> 20,1.5,>13,
CCOC(=O)[C@H](C)NP(=O)(OC[C@H]1O[C@@H](n2ccc(N)nc2=O)[C@](C)(O)[C@@H]1O)Oc1ccccc1C(=O)OC (mixture of isomers),> 50,11,>5,
CCCCOC(=O)[C@H](C)NP(=O)(OC[C@H]1O[C@@H](n2ccc(N)nc2=O)[C@](C)(O)[C@@H]1O)Oc1ccccc1Cl (stereo partly specified),> 20,0.87,>23,
COC(=O)CNP(=O)(OC[C@H]1O[C@@H](n2ccc(N)nc2=O)[C@](C)(O)[C@@H]1O)Oc1ccc(Cl)cc1 (mixture of isomers),> 20,0.8,>25,
COC(=O)[C@H](C)NP(=O)(OC[C@H]1O[C@@H](n2ccc(N)nc2=O)[C@](C)(O)[C@@H]1O)Oc1ccc(C(F)(F)F)cc1 (stereo partly specified),> 50,9.6,>5,
CCOC(=O)[C@H](C)NP(=O)(OC[C@H]1O[C@@H](n2ccc(N)nc2=O)[C@](C)(O)[C@@H]1O)Oc1cccc2ccccc12 (stereo partly specified),15,0.2,75,
CC(C)C(=O)OC[C@@]1(N=[N+]=[N-])O[C@@H](n2ccc(N)nc2=O)[C@H](OC(=O)C(C)C)[C@@H]1OC(=O)C(C)C [BALAPIRAVIR],,,,Activity [15]: 1.2
COC(=O)CCNP(=O)(OC[C@H]1O[C@@H](n2ccc(N)nc2=O)[C@](C)(O)[C@@H]1O)Oc1ccc(Cl)cc1 (mixture of isomers),> 20,> 20,,
COC(=O)[C@H](Cc1ccccc1)NP(=O)(OC[C@H]1O[C@@H](n2ccc(N)nc2=O)[C@](C)(O)[C@@H]1O)Oc1ccc(Cl)cc1 (mixture of isomers),> 20,> 20,,
CCCCOC(=O)[C@H](C)NP(=O)(OC[C@H]1O[C@@H](n2ccc(N)nc2=O)[C@](C)(O)[C@@H]1O)Oc1ccc(Cl)c2ccccc12 (mixture of isomers),> 20,0.16,125,
C[C@@]1(O)[C@H](O)[C@@H](CO)O[C@H]1n1ccc(N)nc1=O,,,,Activity [16]: 2 µM
CCOC(=O)[C@@H](NP(=O)(OC[C@H]1O[C@@H](n2ccc(N)nc2=O)[C@](C)(O)[C@@H]1O)Oc1ccc(Cl)cc1)c1ccccc1 (mixture of isomers),> 20,7.4,>2.5,
CCOC(=O)[C@H](C)NP(=O)(OC[C@H]1O[C@@H](n2ccc(N)nc2=O)[C@](C)(O)[C@@H]1O)Oc1ccc2c(ccn2C(=O)OC(C)(C)C)c1 (stereo partly specified),> 20,0.5,40,
